Test [1] relates to Staphylococcus aureus. As to the kind of experiment: Bactericidal activity against methicillin-sensitive Staphylococcus aureus 8325-4. The format is functional. The gist of the method:
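MBC against MSSA strain 8325-4, determined per a previously described method; paired MIC by CLSI broth microdilution, MIC being lowest concentration giving ≥90% growth inhibition.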

The test system of test [2] is Staphylococcus aureus. As to the kind of experiment: Bactericidal activity against methicillin-resistant Staphylococcus aureus ATCC 33591. Format: functional.
The subject of test [3] is Staphylococcus aureus. Put plainly: Ratio of MBC to MIC for methicillin-sensitive Staphylococcus aureus 8325-4. The format is functional.
The subject of test [4] is Staphylococcus aureus. Put plainly: Ratio of MBC to MIC for methicillin-resistant Staphylococcus aureus ATCC 33591. Format: functional. The gist of the method:
(§1)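 Ratio of MBC to MIC, both in µg/mL. MIC was found by CLSI broth microdilution as the lowest concentration giving ≥90% growth inhibition. MBC was found by a previously described method. Per CLSI, a ratio of 1–2 is read as bactericidal and ≥8 as bacteriostatic.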

Test [5] concerns Staphylococcus aureus. Put plainly: microbe, parasite or virus in culture. The format is functional. The note with it: 8325-4.
The target in test [6] is T1, Cell division protein FtsZ (Staphylococcus aureus) (UniProt P0A031).
T1 sequence (whole entry): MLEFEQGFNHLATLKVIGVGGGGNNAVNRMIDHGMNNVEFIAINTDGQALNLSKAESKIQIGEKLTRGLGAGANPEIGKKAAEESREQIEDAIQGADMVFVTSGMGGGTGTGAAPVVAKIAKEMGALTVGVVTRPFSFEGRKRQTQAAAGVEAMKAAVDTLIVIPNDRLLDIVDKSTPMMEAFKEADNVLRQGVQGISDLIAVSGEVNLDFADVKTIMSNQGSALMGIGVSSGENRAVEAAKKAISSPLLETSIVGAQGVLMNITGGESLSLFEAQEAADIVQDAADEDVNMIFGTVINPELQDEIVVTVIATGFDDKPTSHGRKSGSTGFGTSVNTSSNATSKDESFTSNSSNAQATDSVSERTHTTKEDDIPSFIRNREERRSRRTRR
As to the kind of experiment: Stimulation of purified Staphylococcus aureus FtsZ polymerization at 40 ug/ml by microtiter plate based light-scattering assay.

The subject of test [7] is Enterococcus faecalis. As to the kind of experiment: Bactericidal activity against vancomycin-resistant Enterococcus faecalis ATCC 51575. Format: functional.
Test [8] has as its system Enterococcus faecalis. As to the kind of experiment: Ratio of MBC to MIC for vancomycin-resistant Enterococcus faecalis ATCC 51575. Format: functional. The essentials:
as §1

For test [9], the system named is Enterococcus faecalis. As to the kind of experiment: microbe, parasite or virus in culture. Format: functional. The note with it: ATCC 19433.
Test [10] has as its system Staphylococcus aureus. As to the kind of experiment: microbe, parasite or virus in culture. Format: functional. The note with it: ATCC 33591.
Test [11] has as its system Enterococcus faecalis. Put plainly: microbe, parasite or virus in culture. Format: functional. The note with it: ATCC 51575.
The target of test [12] is T1, Cell division protein FtsZ (Staphylococcus aureus). Put plainly: Stimulation of purified Staphylococcus aureus FtsZ polymerization at 40 ug/ml by microtiter plate based light-scattering assay in presence of 10 mM depolymerizing agent GDP.
The target is the same in test [13]. As to the kind of experiment: Stimulation of purified Staphylococcus aureus FtsZ polymerization at 80 ug/ml by microtiter plate based light-scattering assay.

Values after ≈ are worked out from the molar mass of the structure shown. Active and inactive are the calls of the source. The rule behind the calls is not given here.

This is an account of results in ChEMBL document CHEMBL2413051, “Antibacterial activity of quinoxalines, quinazolines, and 1,5-naphthyridines” (2013).

As usually defined, the MBC is the lowest tested concentration that kills the bacteria rather than only halting them. The low end stands for greater bactericidal potency, the high end for weaker bactericidal potency. As for `CC(C)(C)c1cccc(-c2cnc3c(CNC(=N)N)cccc3n2)c1`, the MBC turned out to be 4 µg/mL (≈ 12 µM) against Staphylococcus aureus [1], 8 µg/mL (≈ 24 µM) against Staphylococcus aureus [2] and 32 µg/mL (≈ 96 µM) against Enterococcus faecalis [7]. In addition, the Ratio with Staphylococcus aureus [3] was 1; in the test with Staphylococcus aureus [4] it was 2; with Enterococcus faecalis [8], 2. For the same compound, the MIC in the test with Staphylococcus aureus [5] was 4 µg/mL (≈ 12 µM); in the test on Enterococcus faecalis [9], 8 µg/mL (≈ 24 µM); with Staphylococcus aureus [10] it was 4 µg/mL (≈ 12 µM); against Enterococcus faecalis [11], 16 µg/mL (≈ 48 µM). In addition, the outcome in test [6] and in [12] was Active.
With `C[n+]1cc(-c2cccc(-c3ccccc3)c2)nc2ccccc21.[I-]`, the MBC with Staphylococcus aureus [1] was found to be 4 µg/mL; against Staphylococcus aureus [2] it was 4 µg/mL; with Enterococcus faecalis [7], 64 µg/mL. Moreover, the Ratio with Staphylococcus aureus [3] and in the test with Enterococcus faecalis [8] was 8 in each case. In addition, the MIC was 0.5 µg/mL against Staphylococcus aureus [5], 8 µg/mL with Enterococcus faecalis [9], 0.5 µg/mL against Staphylococcus aureus [10] and 8 µg/mL against Enterococcus faecalis [11]. In addition, the outcome in test [6] was inactive. Further, in test [12], the outcome was Active.
Turning to `CC(C)(C)c1ccc(-c2ccnc3c(CNC(=N)N)ccnc23)cc1`, the figures for the MBC with Staphylococcus aureus [1], against Staphylococcus aureus [2] and in the test on Enterococcus faecalis [7] were 8 µg/mL (≈ 24 µM), 16 µg/mL (≈ 48 µM) and 64 µg/mL (≈ 192 µM), respectively. Also, the figures for the Ratio in the test with Staphylococcus aureus [3], in the test on Staphylococcus aureus [4] and with Enterococcus faecalis [8] were 1, 2 and 1, respectively. Moreover, the MIC against Staphylococcus aureus [5] came out at 8 µg/mL (≈ 24 µM); against Enterococcus faecalis [9] it was 32 µg/mL (≈ 96 µM); against Staphylococcus aureus [10], 8 µg/mL (≈ 24 µM); in the test on Enterococcus faecalis [11], 64 µg/mL (≈ 192 µM). The outcome in test [13] and in test [12] was Active.
Consider `C[n+]1cc(-c2cccc(C(C)(C)C)c2)nc2ccccc21.[I-]`, for which the MBC was determined as 16 µg/mL against Staphylococcus aureus [1], 16 µg/mL in the test on Staphylococcus aureus [2] and 64 µg/mL in the test on Enterococcus faecalis [7]. For the same compound, the figures for the Ratio in the test with Staphylococcus aureus [3] and in the test on Enterococcus faecalis [8] were 8 and 4, respectively. Also, the MIC against Staphylococcus aureus [5] came to 2 µg/mL; against Enterococcus faecalis [9], 8 µg/mL; against Staphylococcus aureus [10] it was 2 µg/mL; in the test with Enterococcus faecalis [11], 16 µg/mL. For the same compound, the result in test [6] was inactive. For the same compound, the result in test [12] was Active.
As for `CC(C)(C)c1ccc(-c2cnc3c(CNC(=N)N)cccc3n2)cc1`, the results for the MBC with Staphylococcus aureus [1], with Staphylococcus aureus [2] and with Enterococcus faecalis [7] were 4 µg/mL (≈ 12 µM), 8 µg/mL (≈ 24 µM) and 16 µg/mL (≈ 48 µM), respectively. Further, the Ratio came out at 1 in the test on Staphylococcus aureus [3], 2 with Staphylococcus aureus [4] and 1 in the test with Enterococcus faecalis [8]. Besides, the MIC in the test with Staphylococcus aureus [5] turned out to be 4 µg/mL (≈ 12 µM); with Enterococcus faecalis [9], 8 µg/mL (≈ 24 µM); with Staphylococcus aureus [10], 4 µg/mL (≈ 12 µM); in the test with Enterococcus faecalis [11], 16 µg/mL (≈ 48 µM). In addition, the result in [6] and in [12] was Active.
For the compound `C[n+]1cc(-c2ccc(C(C)(C)C)cc2)nc2ccccc21.[I-]`, the MBC was 8 µg/mL against Staphylococcus aureus [1], 16 µg/mL in the test on Staphylococcus aureus [2] and 64 µg/mL against Enterococcus faecalis [7]. Moreover, the Ratio in the test on Staphylococcus aureus [3] came out at 16; with Enterococcus faecalis [8], 4. Moreover, the MIC against Staphylococcus aureus [5] was 0.5 µg/mL; against Enterococcus faecalis [9], 16 µg/mL; in the test with Staphylococcus aureus [10] it was 1 µg/mL; against Enterococcus faecalis [11], 16 µg/mL. For the same compound, in test [12], the outcome was Active.
With `CC(C)(C)c1ccc(-c2ncnc3c(CNC(=N)N)cccc23)cc1`, the MBC in the test on Staphylococcus aureus [1] turned out to be 8 µg/mL (≈ 24 µM); in the test on Staphylococcus aureus [2], 16 µg/mL (≈ 48 µM); in the test on Enterococcus faecalis [7], 64 µg/mL (≈ 192 µM). The Ratio in the test with Staphylococcus aureus [3] and in the test on Enterococcus faecalis [8] was 2 throughout. Besides, the MIC turned out to be 4 µg/mL (≈ 12 µM) with Staphylococcus aureus [5], 32 µg/mL (≈ 96 µM) against Enterococcus faecalis [9], 8 µg/mL (≈ 24 µM) against Staphylococcus aureus [10] and 32 µg/mL (≈ 96 µM) against Enterococcus faecalis [11]. Moreover, the result in [13] and in [12] was Active.
